Experimental data published in ChEMBL document CHEMBL1145762, “Antiplatelet activity of synthetic pyrrolo-benzylisoquinolines” (Bioorg Med Chem Lett, 2003).

Key:
Type in all cases: functional, organism-based
Homo sapiens [1] = species on record: Homo sapiens; experiment: Antiplatelet aggregation (platelet activating factor-induced) activity at a concentration of 2 ng/mL
How it was run: (§1)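 Platelets preincubated with test compound, aspirin or DMSO (0.5%, control) at 37 °C for 3 min, then aggregation inducer added (arachidonic acid, collagen, PAF or thrombin). IC50 values given as means ± S.E. (n=3).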

Homo sapiens [2] = species on record: Homo sapiens; experiment: Antiplatelet aggregation (collagen-induced) activity at a concentration of 10 ug/mL; how it was run: as §1
Homo sapiens [3] = species on record: Homo sapiens; experiment: Inhibitory activity against arachidonic acid-induced platelet aggregation at a concentration of 100 uM was determined; how it was run: as §1
Homo sapiens [4] = species on record: Homo sapiens; experiment: Antiplatelet aggregation (thrombin-induced) activity at a concentration of 0.1 U; how it was run: as §1

| Compound | IC50 (Homo sapiens [1]) [µM] | IC50 (Homo sapiens [2]) [µM] | IC50 (Homo sapiens [3]) [µM] | IC50 (Homo sapiens [4]) [µM] |
| --- | --- | --- | --- | --- |
| COc1cc2c(cc1OC)C1=C(c3ccc(Br)cc3)C(=O)C(=O)N1CC2 | > 100 | 29.8 | 72.7 | > 100 |
| COc1ccc(C2=C3c4cc(OC)c(OC)cc4CCN3C(=O)C2=O)cc1 | 33.2 | 9.15 | 15.2 | 30.7 |
| COc1cccc(C2=C3c4cc(OC)c(OC)cc4CCN3C(=O)C2=O)c1 | > 100 | 6.1 | 21 | > 100 |
| COc1cc2c(cc1OC)C1=C(c3ccccc3Cl)C(=O)C(=O)N1CC2 | > 100 | 44.9 | 78.3 | > 100 |
| COc1cc2c(cc1OC)C1=C(c3ccc(Cl)cc3)C(=O)C(=O)N1CC2 | 84.8 | 30 | 52.8 | > 100 |
| COc1cc2c(cc1OC)C1=C(c3cccc(Br)c3)C(=O)C(=O)N1CC2 | > 100 | 23.3 | 45.5 | > 100 |
| CC(=O)Oc1ccccc1C(=O)O [ASPIRIN] | > 100 | 22.4 | 44.6 | > 100 |
| COc1cc2c(cc1OC)C1=C(c3cccc(Cl)c3)C(=O)C(=O)N1CC2 | > 100 | 37.5 | 53.8 | > 100 |
| COc1cc2c(cc1OC)C1=C(c3ccccc3Br)C(=O)C(=O)N1CC2 | > 100 | 39.8 | > 100 | > 100 |
| COc1cc2c(cc1OC)C1=C(c3ccccc3OC)C(=O)C(=O)N1CC2 | > 100 | 35.8 | 65.5 | > 100 |
